MIC90 data for three compounds are collected here from ChEMBL document CHEMBL2346611, “Preliminary structure-activity relationships and biological evaluation of novel antitubercular indolecarboxamide derivatives against drug-susceptible and drug-resistant Mycobacterium tuberculosis strains” (J Med Chem, 2013).

Common to all, as to type: functional
Assay [1] deals with Mycobacterium tuberculosis. In words: Antitubercular activity against extensively drug resistant Mycobacterium tuberculosis V2475 by microplate Alamar Blue assay. (Alamar Blue is a resazurin reagent that responds to reducing activity.)
Assay [2] has as its system Mycobacterium tuberculosis. Nature of the assay: Antitubercular activity against multi drug resistant Mycobacterium tuberculosis KZN494 by microplate Alamar Blue assay. The procedure, abridged: (§1)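 Mycobacterium tuberculosis strains were used: H37Rv, and clinical strains from KwaZulu-Natal (MDR KZN494 and V2475; XDR TF274 and R506). Growth was read by microplate Alamar Blue assay. MIC is the lowest drug concentration giving at least a 90% reduction of the bacterial growth signal. Values are the average of three individual measurements.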

Assay [3] has as its system Mycobacterium tuberculosis. In words: Antitubercular activity against extensively drug resistant Mycobacterium tuberculosis R506 by microplate Alamar Blue assay. A digest of the protocol: as §1
Assay [4] has as its system Mycobacterium tuberculosis. In words: Antitubercular activity against extensively drug resistant Mycobacterium tuberculosis TF274 by microplate Alamar Blue assay. The procedure, abridged: as §1

Molecules are shown by their SMILES. Converted amounts (≈) assume the structure as drawn.

As usually defined, the MIC90 is an inhibitory concentration at the 90% level, which refers to growth in some studies and to a panel of isolates in others. Turning to `Cc1cc(C)c2cc(C(=O)NC3CCCCC3)[nH]c2c1`, the MIC90 amounted to 0.93 µM (≈ 0.251 µg/mL) in assay [1], 3.7 µM (≈ 1 µg/mL) in assay [2], 0.46 µM (≈ 0.124 µg/mL) in assay [3] and 0.46 µM (≈ 0.124 µg/mL) in assay [4].

Take `Cc1cc(C)c2cc(C(=O)NC3CCCCCCC3)[nH]c2c1`: the MIC90 was 0.0067 µM (≈ 0.002 µg/mL) in assay [3] and 0.026 µM (≈ 0.00776 µg/mL) in assay [4].

On to `Cc1cc(C)c2cc(C(=O)NC3CCCCCC3)[nH]c2c1`, for which the MIC90 was determined as 0.11 µM (≈ 0.0313 µg/mL) in assay [1], 0.11 µM (≈ 0.0313 µg/mL) in assay [2], 0.055 µM (≈ 0.0156 µg/mL) in assay [3] and 0.055 µM (≈ 0.0156 µg/mL) in assay [4].
